Activity calls are given as the source filed them. The rule behind the calls is not given here. *1 amine or outer side, *2 acyl side, *3 side chain or, on linkers, in order; H or OH if unused. Where a SMILES comes first, the peptide text is derived from it. Bridges are numbered along the chain shown (N, C = ends). [ ]: non-standard residue; d: D form. hTyr = N[C@@H](CCc1ccc(O)cc1)C(=O)O; aIle = CC[C@@H](C)[C@H](N)C(=O)O; NMeA = CN[C@@H](C)C(=O)O; CO = O=C([*:1])[*:2]
Legend:
Oryctolagus cuniculus = species: Oryctolagus cuniculus; assay: Inhibition of rabbit skeletal muscle PP1 at 100 ug/mL by liquid scintillation counter
Summary of the method: (§1)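 Enzyme at 0.05 unit/50 µL was incubated with 32P-labelled myelin basic protein, which had been phosphorylated using cAMP-dependent kinase catalytic subunit and γ-[32P]ATP. Reactions ran at 30 °C for 10 min in duplicate and were stopped with 20% trichloroacetic acid on ice. Released 32Pi in the supernatant was counted by liquid scintillation. The control received MeOH.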

[1] = biological target: Dual specificity protein phosphatase 3 (Homo sapiens) (UniProt P51452); assay: Inhibition of human dual specificity protein phosphatase VHR expressed in Escherichia coli JM109 at 100 ug/mL
Sequence of Dual specificity protein phosphatase 3 (Homo sapiens) (P51452 whole entry, looked up): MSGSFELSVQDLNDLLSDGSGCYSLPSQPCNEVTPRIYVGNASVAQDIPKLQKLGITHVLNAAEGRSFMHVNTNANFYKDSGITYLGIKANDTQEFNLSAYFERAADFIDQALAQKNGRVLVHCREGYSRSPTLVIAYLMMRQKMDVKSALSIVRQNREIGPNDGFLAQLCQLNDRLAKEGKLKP

[2] = biological target: T1, M-phase inducer phosphatase 2 (Homo sapiens) (UniProt P30305); assay: Inhibition of human dual specificity protein phosphatase Cdc25B expressed in Escherichia coli BL21 (DE3) at 100 ug/mL
T1 sequence (whole entry): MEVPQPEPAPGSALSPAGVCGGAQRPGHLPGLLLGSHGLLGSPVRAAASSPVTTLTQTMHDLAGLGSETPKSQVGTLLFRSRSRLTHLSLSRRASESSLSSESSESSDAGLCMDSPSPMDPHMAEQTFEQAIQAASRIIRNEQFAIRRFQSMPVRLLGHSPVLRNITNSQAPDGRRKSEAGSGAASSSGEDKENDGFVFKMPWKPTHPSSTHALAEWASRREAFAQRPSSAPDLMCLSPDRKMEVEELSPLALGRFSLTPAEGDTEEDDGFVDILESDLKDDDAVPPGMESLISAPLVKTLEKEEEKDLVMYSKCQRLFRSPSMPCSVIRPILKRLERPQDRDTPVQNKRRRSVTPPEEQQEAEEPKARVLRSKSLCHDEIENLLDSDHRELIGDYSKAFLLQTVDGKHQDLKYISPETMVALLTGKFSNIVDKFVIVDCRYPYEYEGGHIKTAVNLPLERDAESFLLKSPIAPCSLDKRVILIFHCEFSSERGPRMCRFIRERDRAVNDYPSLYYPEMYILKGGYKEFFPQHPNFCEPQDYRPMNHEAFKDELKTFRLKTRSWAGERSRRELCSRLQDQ
Summary of the method: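 The catalytic subunit was expressed from pET21b and purified. Substrate was 200 µM 3-O-methylfluorescein phosphate in 100 mM Tris-HCl, 40 mM NaCl, 1 mM dithiothreitol, 20% glycerol, pH 8.2, at 37 °C for 20 min. Reactions were stopped with 6 M guanidine-HCl/1 M MES, pH 5.5, and the absorbance increase at 477 nm was read. The control received MeOH.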

Homo sapiens = species: Homo sapiens; assay: Inhibition of human red blood cells PP2A at 100 ug/mL by liquid scintillation counter; summary of the method: as §1
[3] = Inhibition of PTP-S2 expressed in Escherichia coli JM109 at 100 ug/mL
[4] = Inhibition of rabbit skeletal muscle PP1; design: species or system Oryctolagus cuniculus; summary of the method: as §1
[5] = Inhibition of human red blood cell PP2A; summary of the method: as §1

For `CC[C@H](C)[C@@H]1NC(=O)[C@H](NC(=O)N[C@@H](CCCNC(=N)N)C(=O)O)CCCCNC(=O)[C@H](Cc2ccccc2)NC(=O)[C@H](C)N(C)C(=O)[C@H](CCc2ccc(O)cc2)NC1=O` ({Arg-CO}-[dK]I[hTyr][NMeA]F; lactam 1-C), the inhibition (Oryctolagus cuniculus) was 38.1%, the Activity [1] was “inactive” and the Activity [2] was “inactive”. For the same molecule, the inhibition (Homo sapiens) was 41.5% and the Activity [3] was “inactive”.
With `CSCC[C@@H]1NC(=O)[C@H](NC(=O)N[C@@H](CCCNC(=N)N)C(=O)O)CCCCNC(=O)[C@H](Cc2ccccc2)NC(=O)[C@H](C)N(C)C(=O)[C@H](CCc2ccc(O)cc2)NC1=O` ({Arg-CO}-[dK]M[hTyr][NMeA]F; lactam 1-C) the inhibition (Oryctolagus cuniculus) was 43.3%, the Activity [1] was “inactive” and the Activity [2] was “inactive”. The inhibition (Homo sapiens) was 62.8% and the Activity [3] was “inactive”.
For `CC[C@@H](C)[C@@H]1NC(=O)[C@H](NC(=O)N[C@@H](Cc2ccc(O)cc2)C(=O)O)CCCCNC(=O)[C@H](Cc2ccccc2)NC(=O)[C@H](C)N(C)C(=O)[C@H](CCc2ccc(O)cc2)NC1=O` ({Tyr-CO}-[dK][aIle][hTyr][NMeA]F; lactam 1-C), the inhibition (Oryctolagus cuniculus) was 11.2%, the Activity [1] was “inactive” and the Activity [2] was “inactive”. The inhibition (Homo sapiens) was 9.6% and the Activity [3] was “inactive”.
For `CC[C@H](C)[C@@H]1NC(=O)[C@H](NC(=O)N[C@@H](CCCNC(=N)N)C(=O)O)CCCCNC(=O)[C@H](Cc2ccccc2)NC(=O)[C@H](CCc2ccc(O)cc2)N(C)C(=O)[C@H](CCc2ccc(O)cc2)NC1=O` [OSCILLAMIDE C], the inhibition (Oryctolagus cuniculus) was 97.3%, the Activity [1] was “inactive” and the Activity [2] was “inactive”. For the same molecule, the inhibition (Homo sapiens) was 98.4%, the IC50 [4] was 900 nM and the Activity [3] was “inactive”. For the same molecule, the IC50 [5] was 1330 nM.

From ChEMBL document CHEMBL1155746, “Isolation of new protein phosphatase inhibitors from two cyanobacteria species, Planktothrix spp” (J Nat Prod, 2001)
